# Source: PubChem (several laboratories)
# In the library only some 1.5% were active in any assay of this set; here they are far more common.
# DNMT1 inh – DNMT1 (human) enzyme inhibition | DNMT1 molecular beacon, Hinp1I cleavage, fluorescence | inhibition (reported as % activation of signal), % at 10 µM | hit rate 0.83% among 360,000
# Target sequence (P26358 504-1616 limits assumed): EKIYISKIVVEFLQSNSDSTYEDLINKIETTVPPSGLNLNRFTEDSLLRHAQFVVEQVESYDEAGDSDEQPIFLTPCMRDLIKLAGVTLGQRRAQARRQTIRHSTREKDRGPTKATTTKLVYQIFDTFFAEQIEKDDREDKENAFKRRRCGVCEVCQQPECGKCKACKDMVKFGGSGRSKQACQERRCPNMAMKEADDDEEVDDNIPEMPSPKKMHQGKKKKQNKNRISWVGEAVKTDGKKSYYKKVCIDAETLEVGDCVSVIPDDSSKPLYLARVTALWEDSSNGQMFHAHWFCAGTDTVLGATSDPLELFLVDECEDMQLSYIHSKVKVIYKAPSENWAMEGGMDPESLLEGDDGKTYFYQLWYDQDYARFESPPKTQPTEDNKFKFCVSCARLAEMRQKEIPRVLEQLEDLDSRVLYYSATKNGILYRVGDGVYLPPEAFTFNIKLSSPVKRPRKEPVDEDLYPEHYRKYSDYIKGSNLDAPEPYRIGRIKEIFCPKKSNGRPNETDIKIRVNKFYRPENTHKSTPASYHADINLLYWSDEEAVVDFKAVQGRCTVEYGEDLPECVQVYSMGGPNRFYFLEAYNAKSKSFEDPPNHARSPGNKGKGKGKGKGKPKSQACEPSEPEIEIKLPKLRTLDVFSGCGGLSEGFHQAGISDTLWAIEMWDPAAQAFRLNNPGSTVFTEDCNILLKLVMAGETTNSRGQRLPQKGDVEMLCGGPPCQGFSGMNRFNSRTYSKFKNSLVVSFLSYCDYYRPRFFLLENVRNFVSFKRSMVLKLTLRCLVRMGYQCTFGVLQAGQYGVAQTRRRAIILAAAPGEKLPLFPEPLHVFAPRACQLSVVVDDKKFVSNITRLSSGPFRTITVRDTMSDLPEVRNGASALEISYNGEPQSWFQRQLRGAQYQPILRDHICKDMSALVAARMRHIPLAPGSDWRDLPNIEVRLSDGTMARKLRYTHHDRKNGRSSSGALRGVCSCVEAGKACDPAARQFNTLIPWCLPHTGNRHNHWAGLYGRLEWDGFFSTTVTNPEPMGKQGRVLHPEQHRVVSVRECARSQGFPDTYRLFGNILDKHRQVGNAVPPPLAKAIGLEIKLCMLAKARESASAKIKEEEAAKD
# NSD2 inh – blocks human histone methyltransferase NSD2; AID 743445; inhibition, % at 12.5 µM; NSD2 peptide methylation, AlphaScreen, 120 min; hit rate 0.54% among 310,000
# NS3 helicase inh – blocks Hepatitis C virus NS3 helicase unwinding; NS3 helicase DNA unwinding, Cy5 molecular beacon fluorescence; inhibition, % at 10.9 µM; hit rate 0.56% among 290,000; AID 1800;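 active = inhibition above the mean of all tested compounds plus 3 SD, set per campaign, cut at about 35% in these data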;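 also: 0% = DMSO wells and 100% = thioflavine S control wells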
#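 test system = hepatitis C virus NS3 helicase domain fragment enzyme | reagent = annealed dual-labelled DNA beacon duplex, ATP-started | times = 1 h at 25 °C | detection = Cy5 fluorescence, 0 and 60 min reads | read-out basis = percent inhibition from t60/t0 fluorescence ratio | control set = DMSO and thioflavine S | replication = one well per compound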
# CASP6 VEID inh – blocks human caspase-6 cleavage activity. P55212. purified caspase-6, Z-VEID-R110 cleavage fluorescence. inhibition, % at 12.5 µM. hit rate 0.53% among 350,000;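 active = mean inhibition across replicates at least about 35%, with every replicate also reaching that limit, limit read from the data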;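 also: 0% = median of neutral control wells and 100% = no fluorescence left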
# * = called active by the depositor; x = no result given; + = active, no number. Rule as the data show it, unless noted: active = inhibition above about 50%; inactive = the rest.
SMILES,DNMT1 inh,NSD2 inh,NS3 helicase inh,CASP6 VEID inh
O=S(=O)(c1ccc(NC(=S)N/N=C/c2ccc(O)c(O)c2)cc1)N1CCOCC1,2,19,-7,40*
COc1ccccc1/C=N/NC(=O)c1ccc(NC(=O)c2cccc([N+](=O)[O-])c2)cc1,x,-9,-2,x
COc1ccc(NC(=O)N[C@H]2CC[C@@H](CCNS(=O)(=O)c3ccccc3F)O[C@@H]2CO)cc1,x,x,x,3
CCN1CCN(C2=C(NS(=O)(=O)c3ccc(C)cc3)C(=O)c3ccccc3C2=O)CC1,-10,51*,-2,62*
CCOC(=O)/C=C(\C)Sc1cc(O)c2ccccc2c1O,41,x,12,94*
N=C1/C(=C/c2ccc(-c3cccc(C(=O)O)c3)o2)C(=O)N=C2SC(CC(=O)N3CCOCC3)=NN12,56*,84*,17,31
O=C(NC(=C(Cl)Cl)S(=O)(=O)c1ccc(Cl)cc1)c1ccccc1,13,5,1,39*
O=C(O)Cc1cccc(=O)c(O)c1C(=O)O,86*,47,x,x
O=[N+]([O-])c1cc(O)c2ncccc2c1,x,22,1,47*
O=C(Cc1ccccn1)N1CC(=O)N2[C@H](CO)[C@@H](c3ccc(C#CC4CCCC4)cc3)[C@@H]2C1,x,x,x,0
O=C(COC(=O)[C@@H]1CCCN1S(=O)(=O)c1ccc(Cl)cc1)NCC(F)(F)F,-2,-1,1,x
Cc1[nH][nH]c(=O)c1C(c1c(C)[nH][nH]c1=O)c1cn(Cc2ccc(Cl)c(Cl)c2)c2ccccc12,30,98*,-12,22
COc1ccc(NC(=O)CN(C)C(=O)c2cc3c(s2)CCC3)cc1,97*,8,x,x
O=S(=O)(Nc1cc2nc3ccccc3nc2n1Cc1ccccc1)c1ccc(Cl)cc1,89*,0,16,7
C[C@@H]1CN([C@@H](C)CO)S(=O)(=O)c2ccc(Br)cc2O[C@@H]1CN(C)Cc1ccc(C(=O)O)cc1,x,x,x,3
CC(C)(C)C(=O)[C@@H]1[C@@H]2C(=O)N(C3CCCCC3)C(=O)[C@@H]2[C@H]2c3ccccc3C=CN12,-11,125*,-1,x
C[C@H]1CN([C@@H](C)CO)C(=O)c2cc(C#CCc3ccccc3)cnc2O[C@H]1CN(C)Cc1ccc(C(=O)O)cc1,x,x,x,4
COCCn1c(SCC(=O)c2ccc3c(c2)OCCO3)nnc1-c1ccco1,-1,-2,2,x
Cc1cccc(S(=O)(=O)N2C[C@@H]3[C@H](c4ccccc42)[C@@H](CO)N3C(=O)CC2CC2)c1,x,x,x,-1
Fc1cccc(Cc2c(-c3ccco3)nc3ccc(Br)cn23)c1,50*,x,x,2
Oc1ccc(N=Cc2ccc(OCc3ccccc3)cc2)cc1,28,79*,21,8
Nc1ccc(O)c2c1C(=O)c1ccccc1C2=O,89*,x,17,13
Cc1cc(NC(=S)NC(=O)C2CCCC2)ccc1Br,x,-4,x,x
COc1ccc(F)cc1C1=CC(=O)C[C@H](c2ccc3c(c2)OCO3)C1,-2,x,x,52*
O=C(ONC(=O)C1CCCCC1C(=O)NOC(=O)c1ccccc1)c1ccccc1 (stereo not drawn),4,-14,x,40*
SMILES,DNMT1 inh,NSD2 inh,NS3 helicase inh,CASP6 VEID inh
O=C1[C@H]2[C@@H](c3ccc(C(F)(F)F)cc3)N[C@]3(CCCN(CC4CCCCC4)C3=O)[C@H]2C(=O)N1Cc1ccccc1,-7,x,x,4
Cc1ccc(S(=O)(=O)N(C)C[C@@H]2OCCCC[C@@H](C)Oc3ccc(NS(C)(=O)=O)cc3C(=O)N([C@@H](C)CO)C[C@H]2C)cc1,x,x,x,1
CC=Cc1ccc2n(c1=O)C[C@H]1[C@H](CO)[C@@H](C(=O)N[C@H](C)c3ccccc3)N(C(=O)c3cnccn3)[C@@H]21 (mixture of isomers),x,x,x,-4
CCNC(=O)C[C@H]1CC[C@H]2[C@@H](COc3ccc(NC(=O)Nc4ccc(Cl)cc4)cc3C(=O)N2C)O1,x,x,x,1
COCCn1c(=S)[nH]c2sc3c(c2c1=O)CCC(C)C3 (stereo not drawn),-2,6,-2,0
CC12C(=O)N(c3ccccc3C(=O)O)C(=O)C1C1C=CC2C1 (stereo not drawn),6,-3,-13,x
CC(=O)N1[C@@H]2CN(C(=O)c3ccccc3)c3ccccc3[C@@H]2[C@@H]1CO,x,x,x,0
Cn1c(=O)[nH]c(=O)c2c1nc(CN1CCOCC1)n2Cc1ccccc1,-1,-3,-3,51*
CN1C(=O)CCS(=O)(=O)C1c1ccc(Cl)c(Cl)c1 (stereo not drawn),7,0,x,57*
C[C@H]1CN([C@@H](C)CO)C(=O)c2cccc(NC(=O)C3CCOCC3)c2O[C@@H]1CN(C)S(C)(=O)=O,x,x,x,-3
COc1ccccc1CNC(=O)COC(=O)c1ccc([N+](=O)[O-])o1,-10,0,x,35*
O=C(C1CCN(c2ccc(N3CCOCC3)nn2)CC1)N1CCc2ccccc2C1,1,4,-13,56*
CS(=O)(=O)Nc1ccc2c(c1)[C@H]1C[C@@H](CC(=O)NCC3CC3)O[C@H](CO)[C@H]1O2,x,x,x,-2
